In ChEMBL document CHEMBL3739271, “Synthesis and evaluation of a series of resveratrol analogues as potent anti-cancer agents that target tubulin” (2015):

How the values were obtained:
Format in all cases: functional
MDA-MB-435 = assay: Cytotoxicity against human MDA-MB-435 cells by SRB assay
Procedure, shortened: (§1)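 NCI 60 human tumor cell line panel, sulforhodamine B (SRB) protein-stain read-out. Compounds were first screened at a single dose of 10^-5 M, and selected compounds were then tested in a five-dose format. GI50 is the drug concentration giving a 50% reduction in net protein increase relative to control cells.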

SK-MEL-5 = assay: Cytotoxicity against human SK-MEL-5 cells by SRB assay; procedure, shortened: as §1
[1] = Cytotoxicity against human OVCAR4 cells by SRB assay; details: OVCAR-4; procedure, shortened: as §1
[2] = Cytotoxicity against human IGROV1 cells by SRB assay; details: IGROV-1
Procedure, shortened: (§2)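 NCI 60-cell-line panel using sulforhodamine B protein stain. Initial single-dose screen at 10^-5 M, then five-dose testing. GI50 is the drug concentration giving a 50% reduction in net protein increase relative to control cells.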

[3] = Cytotoxicity against human HOP92 cells by SRB assay; details: HOP-92; procedure, shortened: as §1
M14 = assay: Cytotoxicity against human M14 cells by SRB assay; procedure, shortened: as §1
MCF7 = assay: Cytotoxicity against human MCF7 cells by SRB assay; procedure, shortened: as §1
[4] = Cytotoxicity against human RPMI8226 cells by SRB assay; details: RPMI-8226; procedure, shortened: as §1
NCI-H522 = assay: Cytotoxicity against human NCI-H522 cells by SRB assay; procedure, shortened: as §1
CCRF-CEM = assay: Cytotoxicity against human CCRF-CEM cells by SRB assay; procedure, shortened: as §1
MDA-MB-231 = assay: Cytotoxicity against human MDA-MB-231 cells by SRB assay; procedure, shortened: as §1
[5] = Cytotoxicity against human SF268 cells by SRB assay; details: SF-268; procedure, shortened: as §1
SR = assay: Cytotoxicity against human SR cells by SRB assay; procedure, shortened: as §1
[6] = Cytotoxicity against human SF539 cells by SRB assay; details: SF-539; procedure, shortened: as §1
[7] = Cytotoxicity against human HOP62 cells by SRB assay; details: HOP-62; procedure, shortened: as §1
NCI/ADR-RES = assay: Cytotoxicity against human NCI/ADR-RES cells by SRB assay; procedure, shortened: as §1
[8] = Cytotoxicity against human SNB75 cells by SRB assay; details: SNB-75; procedure, shortened: as §1
ACHN = assay: Cytotoxicity against human ACHN cells by SRB assay; procedure, shortened: as §1
[9] = Cytotoxicity against human SKOV3 cells by SRB assay; details: SK-OV-3; procedure, shortened: as §1
[10] = Cytotoxicity against human SNB19 cells by SRB assay; details: SNB-19; procedure, shortened: as §1
786-0 = assay: Cytotoxicity against human 786-0 cells by SRB assay; procedure, shortened: as §1
A549 = assay: Cytotoxicity against human A549 cells by SRB assay; procedure, shortened: as §1
[11] = Cytotoxicity against human SF295 cells by SRB assay; details: SF-295; procedure, shortened: as §1
A498 = assay: Cytotoxicity against human A498 cells by SRB assay; procedure, shortened: as §1
KM12 = assay: Cytotoxicity against human KM12 cells by SRB assay; procedure, shortened: as §1
[12] = Cytotoxicity against human MOLT4 cells by SRB assay; details: MOLT-4; procedure, shortened: as §1
[13] = Cytotoxicity against human HCT15 cells by SRB assay; details: HCT-15; procedure, shortened: as §1
[14] = Cytotoxicity against human HCC2998 cells by SRB assay; details: HCC 2998; procedure, shortened: as §1
[15] = Cytotoxicity against human HCT116 cells by SRB assay; details: HCT-116; procedure, shortened: as §1
HT-29 = assay: Cytotoxicity against human HT-29 cells by SRB assay; procedure, shortened: as §1
[16] = Cytotoxicity against human UACC62 cells by SRB assay; details: UACC-62; procedure, shortened: as §1
NCI-H23 = assay: Cytotoxicity against human NCI-H23 cells by SRB assay; procedure, shortened: as §1
[17] = Cytotoxicity against human OVCAR3 cells by SRB assay; details: OVCAR-3; procedure, shortened: as §1
MDA-MB-468 = assay: Cytotoxicity against human MDA-MB-468 cells by SRB assay; procedure, shortened: as §1
SK-MEL-2 = assay: Cytotoxicity against human SK-MEL-2 cells by SRB assay; procedure, shortened: as §1
[18] = Cytotoxicity against human COLO205 cells by SRB assay; details: COLO 205; procedure, shortened: as §1
[19] = Cytotoxicity against human Hs578T cells by SRB assay; details: Hs-578T; procedure, shortened: as §1
[20] = Cytotoxicity against human UO31 cells by SRB assay; details: UO-31; procedure, shortened: as §1
[21] = Cytotoxicity against human SW620 cells by SRB assay; details: SW-620; procedure, shortened: as §1
K562 = assay: Cytotoxicity against human K562 cells by SRB assay; procedure, shortened: as §1
U-251 = assay: Cytotoxicity against human U251 cells by SRB assay; procedure, shortened: as §1
[22] = Cytotoxicity against human HL-60(TB) cells by SRB assay; procedure, shortened: as §2
[23] = Cytotoxicity against human LOXIMVI cells by SRB assay; details: LOX IMVI; procedure, shortened: as §2

Measured: GI50

COc1ccc(/C=C(\C#N)c2cc(OC)c(OC)c(OC)c2)cc1
30 nM: [4] | CCRF-CEM | MDA-MB-231 | [7] | [12]
40 nM: [5] | [14]
50 nM: NCI-H23
20 nM: [2] | [3] | 786-0 | MDA-MB-468 | U-251 | [22]
60 nM: [10]
80 nM: SK-MEL-2
10 nM: SK-MEL-5 | [1] | M14 | ACHN | A549 | [18] | [21] | [23]
< 10 nM: all other assays above
